Measurements as given in ChEMBL document CHEMBL1125838, “Conformational restriction of the phenylalanine residue in a cyclic opioid peptide analogue: effects on receptor selectivity and stereospecificity” (J Med Chem, 1991).

Assays:
[1] = species on record: Cavia porcellus; assay: Relative potency towards guinea pig ileum relative to [Leu5]-enkephalin; type: functional
Outline: (§1)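 The [Leu5]enkephalin standard's log dose-response curve was run on each individual ileum or vas deferens preparation. Test IC50 values for inhibition of electrically evoked contractions were normalized to it, giving potency relative to [Leu5]enkephalin.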

[2] = species on record: Cavia porcellus; assay: Compound was tested in vitro for inhibition of electrically evoked contractions of the guinea pig ileum; type: functional
Outline: (§2)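 Electrically stimulated guinea pig ileum or mouse vas deferens preparations; inhibition of evoked contractions measured. Each preparation also gave a log dose-response curve for the [Leu5]enkephalin standard, and test IC50 values were normalized against it. Naloxone Ki came from the ratio of IC50 values with and without a fixed naloxone concentration.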

[3] = species on record: Mus musculus; assay: Compound was tested in vitro for inhibition of electrically evoked contractions of the mouse vas deferens; type: functional; outline: as §2
[4] = species on record: Mus musculus; assay: Relative potency towards mouse vas deferens relative to [Leu5]-enkephalin; type: functional; outline: as §1
[5] = target: Delta-type opioid receptor (Rattus norvegicus, UniProt P33533); assay: Displacement of [3H]DSLET from rat brain membrane opioid receptor delta
Sequence of Delta-type opioid receptor (P33533 whole entry): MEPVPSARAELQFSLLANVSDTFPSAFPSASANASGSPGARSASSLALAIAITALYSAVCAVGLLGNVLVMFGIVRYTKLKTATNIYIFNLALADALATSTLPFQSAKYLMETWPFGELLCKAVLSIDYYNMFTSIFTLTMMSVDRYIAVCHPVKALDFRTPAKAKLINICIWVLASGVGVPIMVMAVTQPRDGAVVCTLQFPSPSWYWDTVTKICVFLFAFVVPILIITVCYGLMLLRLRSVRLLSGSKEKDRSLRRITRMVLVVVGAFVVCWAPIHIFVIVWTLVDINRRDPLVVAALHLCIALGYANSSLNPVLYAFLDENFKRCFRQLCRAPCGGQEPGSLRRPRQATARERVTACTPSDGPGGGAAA
Outline: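 Rat brain membranes incubated with 0.78 nM [3H]DSLET at 0 °C for 2 h. IC50 taken from log dose-displacement curves.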

[6] = target: Mu-type opioid receptor (Rattus norvegicus, UniProt P33535); assay: Displacement of [3H]DAGO from rat brain membrane opioid receptor mu
Sequence of Mu-type opioid receptor (P33535 whole entry): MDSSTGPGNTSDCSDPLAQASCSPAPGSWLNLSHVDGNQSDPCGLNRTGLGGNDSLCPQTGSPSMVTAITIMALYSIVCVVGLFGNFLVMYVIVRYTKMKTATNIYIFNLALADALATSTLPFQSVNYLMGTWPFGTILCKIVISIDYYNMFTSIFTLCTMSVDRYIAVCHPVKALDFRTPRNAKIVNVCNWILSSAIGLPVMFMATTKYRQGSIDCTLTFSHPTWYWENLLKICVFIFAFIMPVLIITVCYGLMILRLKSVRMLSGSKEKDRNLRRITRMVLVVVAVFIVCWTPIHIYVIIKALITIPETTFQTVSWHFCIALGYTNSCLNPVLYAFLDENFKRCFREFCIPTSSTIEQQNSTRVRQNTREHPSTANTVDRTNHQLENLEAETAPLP

SMILES	Relative potency [1]	IC50 [2] [nM]	IC50 [3] [nM]	Relative potency [4]	Ki [5] [nM]	Ki [6] [nM]	Relative potency [3] [nM]
NC(=O)[C@@H]1CCC(=O)NCCC[C@@H](NC(=O)[C@@H](N)Cc2ccc(O)cc2)C(=O)N[C@@H](CCc2ccccc2)C(=O)N1	42.3	5.82	34.3	0.332	15.4	–	–
NC(=O)[C@@H]1CCC(=O)NCCC[C@@H](NC(=O)[C@@H](N)Cc2ccc(O)cc2)C(=O)NC2(Cc3ccccc3C2)C(=O)N1 [listing 1 of 2 here]	–	7.21	36.5	–	209	4.21	–
NC(=O)[C@@H]1CCC(=O)NCCC[C@@H](NC(=O)[C@@H](N)Cc2ccc(O)cc2)C(=O)N[C@@]2(CCc3ccccc3C2)C(=O)N1 (single isomer, unassigned)	0.863	285	3070	0.00371	3510	26.3	–
NC(=O)[C@@H]1CCC(=O)NCCC[C@@H](NC(=O)[C@@H](N)Cc2ccc(O)cc2)C(=O)N[C@]2(CCc3ccccc3C2)C(=O)N1 (single isomer, unassigned)	7.78	31.6	254	0.0449	1570	8.26	–
NC(=O)[C@@H]1CCC(=O)NCCC[C@@H](NC(=O)[C@@H](N)Cc2ccc(O)cc2)C(=O)N[C@@H](Cc2ccccc2)C(=O)N1	210	1.17	1.11	10.3	3.21	0.981	–
C[C@]1(Cc2ccccc2)NC(=O)[C@H](NC(=O)[C@@H](N)Cc2ccc(O)cc2)CCCNC(=O)CC[C@@H](C(N)=O)NC1=O	74.3	3.31	5.51	2.07	54.6	7.17	–
NC(=O)[C@@H]1CCC(=O)NCCC[C@@H](NC(=O)[C@@H](N)Cc2ccc(O)cc2)C(=O)N[C@@H](Cc2ccc3ccccc3c2)C(=O)N1	60.5	4.07	10.9	1.05	50.7	2.56	–
NC(=O)[C@@H]1CCC(=O)NCCC[C@@H](NC(=O)[C@@H](N)Cc2ccc(O)cc2)C(=O)N[C@H](Cc2ccccc2)C(=O)N1	0.28	–	–	0.00295	14000	–	3860
NC(=O)[C@@H]1CCC(=O)NCCC[C@@H](NC(=O)[C@@H](N)Cc2ccc(O)cc2)C(=O)N2Cc3ccccc3C[C@H]2C(=O)N1	0.0803	3060	7310	0.00156	50100	2410	–
NC(=O)[C@@H]1CCC(=O)NCCC[C@@H](NC(=O)[C@@H](N)Cc2ccc(O)cc2)C(=O)NC2(Cc3ccccc3C2)C(=O)N1 [listing 2 of 2 here]	34.1	–	–	0.312	–	–	–
Cc1ccccc1C[C@@H]1NC(=O)[C@H](NC(=O)[C@@H](N)Cc2ccc(O)cc2)CCCNC(=O)CC[C@@H](C(N)=O)NC1=O	453	0.543	1.11	10.3	9.22	1.92	–
CN1C(=O)[C@H](NC(=O)[C@@H](N)Cc2ccc(O)cc2)CCCNC(=O)CC[C@@H](C(N)=O)NC(=O)[C@@H]1Cc1ccccc1	0.348	707	2070	0.00551	12800	1000	–
NC(=O)[C@@H]1CCC(=O)NCCC[C@@H](NC(=O)[C@@H](N)Cc2ccc(O)cc2)C(=O)N[C@H](CCc2ccccc2)C(=O)N1	0.338	728	4160	0.00274	2600	258	–
